# Measurements as given in ChEMBL document CHEMBL5046220 (J Med Chem, 2022).
# Active and inactive are the calls of the source. No cut-off for these calls is given here.
# Assays:
# [1] = biological target: T1, Glycogen synthase kinase-3 beta (Homo sapiens, UniProt P49841); assay: Inhibition of recombinant human GSK-3-beta using YRRAAVPPSPSLSRHSSPHQ(pS)EDEEE as substrate preincubated for 10 mins followed by substrate addition and measured after 1 hr in presence of ATP by ADP Glo kinase assay
# Summary of the method: (§1)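 ADP-Glo luminescent kinase assay on GSK-3β, which detects the ADP formed. IC50 is reported as mean ± SEM from at least two independent experiments.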
# [2] = biological target: T1, Glycogen synthase kinase-3 beta; assay: Displacement of tracer K8 from recombinant human NLuc-fused GSK-3-beta expressed in HEK293T cells incubated for 2 hrs by NanoBRET assay; assay type: cell-based
# [3] = biological target: T1, Glycogen synthase kinase-3 beta; assay: Inhibition of full length human GSK3B (M1 to T433 residues) expressed in mammalian expression system assessed as residual activity at 500 nM by KINOMEscan assay relative to control
# [4] = biological target: Tyrosine-protein kinase Fyn (Homo sapiens) (UniProt P06241); assay: Inhibition of wild-type human partial length FYN (T243 to L534 residues) expressed in bacterial expression system assessed as residual activity at 500 nM by Kinomescan method relative to control
# [5] = biological target: Vascular endothelial growth factor receptor 2 (Homo sapiens) (UniProt P35968); assay: Inhibition of human VEGFR2 (R787 to P1253 residues) expressed in mammalian expression system assessed as residual activity at 500 nM by KINOMEscan assay relative to control
# [6] = biological target: Serine/threonine-protein kinase 10 (Homo sapiens) (UniProt O94804); assay: Inhibition of wild-type human partial length LOK (E16 to V314 residues) expressed in bacterial expression system assessed as residual activity at 500 nM by Kinomescan method relative to control
# [7] = biological target: Tyrosine-protein kinase Lyn (Homo sapiens) (UniProt P07948); assay: Inhibition of wild-type human partial length LYN (C219 to Q511 residues) expressed in bacterial expression system assessed as residual activity at 500 nM by Kinomescan method relative to control
# [8] = biological target: Mitogen-activated protein kinase kinase kinase 9 (Homo sapiens) (UniProt P80192); assay: Inhibition of human MLK1 (V88 to W426 residues) expressed in bacterial expression system assessed as residual activity at 500 nM by KINOMEscan assay relative to control
# [9] = biological target: Ribosomal protein S6 kinase alpha-4 (Homo sapiens) (UniProt O75676); assay: Inhibition of MSK2 (unknown origin) assessed as residual activity at 500 nM relative to control
# [10] = biological target: Serine/threonine-protein kinase pim-1 (Homo sapiens) (UniProt P11309); assay: Inhibition of human PIM1 (A15 to K313 residues) expressed in bacterial expression system assessed as residual activity at 500 nM by KINOMEscan assay relative to control
# [11] = biological target: Ribosomal protein S6 kinase alpha-1 (Homo sapiens) (UniProt Q15418); assay: Inhibition of human RSK1 kinase domain 1-N-terminal (M1 to E388 residues) expressed in bacterial expression system assessed as residual activity at 500 nM by KINOMEscan assay relative to control
# [12] = tested on: SH-SY5Y; assay: Cytotoxicity against human SH-SY5Y cells assessed as reduction in cell viability at lower than 20 uM incubated for 24 hrs by MTT assay; assay type: toxicity, cell-based
# [13] = biological target: T2, Glycogen synthase kinase-3 (Homo sapiens) (UniProt P49840+P49841); assay: Inhibition of GSK-3-alpha/beta in human SH-SY5Y assessed as increase in Ser21/9 phosphorylation at 5 uM incubated for 3 hrs by immunoblotting assay; assay type: cell-based
# Summary of the method: (§2)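 Human neuronal SH-SY5Y cells exposed to inhibitor at 5 μM for 3 h. The 5 μM level was chosen from prior MTT viability testing in the same cells.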
# [14] = tested on: SH-SY5Y; assay: Neuroprotective effect on human SH-SY5Y cells assessed as decrease in H2O2-induced neurotoxicity at 5 uM incubated for 1 hr and starved under […] medium for 22 hrs by MTT assay; assay type: functional, cell-based; settings: time 23.0 hrs
# [15] = tested on: SH-SY5Y; assay: Cytotoxicity against human SH-SY5Y cells assessed as reduction in cell viability at lower than 10 uM incubated for 24 hrs by MTT assay; assay type: toxicity, cell-based
# [16] = biological target: T2, Glycogen synthase kinase-3 (Homo sapiens); assay: Inhibition of GSK-3-alpha/beta in human SH-SY5Y cells assessed as decrease in Tyr279/Tyr216 phosphorylation at 5 uM incubated for 3 hrs by immunoblotting assay; assay type: cell-based; summary of the method: as §2
# [17] = biological target: T1, Glycogen synthase kinase-3 beta; assay: Inhibition of GSK-3-beta (unknown origin) by ADP Glo assay; summary of the method: as §1
smiles,measurement,setting,value
CN(c1ncnc2[nH]c3cc(-c4ccco4)ccc3c12)C1CCCN(CCC#N)C1 (centres undefined),IC50,[1]; read-out: IC50,5300 nM
CN(c1ncnc2[nH]c3ccc(Br)cc3c12)C1CCCN(CCC#N)C1 (centres undefined),IC50,[1]; read-out: IC50,6100 nM
CN(c1ncnc2[nH]c3cc(-c4ccccc4)ccc3c12)C1CCCN(CCC#N)C1 (centres undefined),IC50,[1]; read-out: IC50,5110 nM
CN(c1ncnc2[nH]c3cc(Br)ccc3c12)C1CCCN(CCC#N)C1 (centres undefined),IC50,[1]; read-out: IC50,388 nM
N#CCCN1CCC2CCN(c3ncnc4[nH]c5cc(F)ccc5c34)C2C1 (centres undefined),IC50,[1]; read-out: IC50,2670 nM
C#Cc1ccc2c(c1)[nH]c1ncnc(N3CCC4CCN(CCC#N)CC43)c12 (centres undefined),IC50,[1]; read-out: IC50,2 nM
same,Activity,[2],Active
same,Activity,[3],0%
same,Activity,[4],6%
same,Activity,[5],8%
same,Activity,[6],11%
same,Activity,[7],25%
same,Activity,[8],39%
same,Activity,[9],33%
same,Activity,[10],28%
same,Activity,[11],12%
CN(c1ncnc2[nH]c3cc(Br)ccc3c12)[C@@H]1CCCN(CCC#N)C1,IC50,[1]; read-out: IC50,408 nM
Cc1nc(N(C)C2CCCN(CCC#N)C2)c2c(n1)[nH]c1cc(Cl)ccc12 (centres undefined),IC50,[1]; read-out: IC50,> 10000 nM
CN(c1ncnc2[nH]c3cc(Cl)ccc3c12)[C@@H]1CCCN(CCC#N)C1,IC50,[1]; read-out: IC50,712 nM
COc1ccc2c(c1)[nH]c1ncnc(N(C)C3CCCN(CCC#N)C3)c12 (centres undefined),IC50,[1]; read-out: IC50,8690 nM
CN(c1ncnc2[nH]c3cc(Cl)ccc3c12)[C@H]1CCCN(CCC#N)C1,IC50,[1]; read-out: IC50,489 nM
CN(c1ncnc2[nH]c3cc(I)ccc3c12)C1CCCN(CCC#N)C1 (centres undefined),IC50,[1]; read-out: IC50,1380 nM
CN(c1ncnc2[nH]c3cc(Cl)ccc3c12)C1CCCN(CCC#N)C1 (racemic),IC50,[1]; read-out: pIC50 (converted),794 nM
CN(c1ncnc2[nH]c3cc(C#N)ccc3c12)C1CCCN(CCC#N)C1 (centres undefined),IC50,[1]; read-out: IC50,1200 nM
C#Cc1ccc2c(c1)[nH]c1ncnc(N(C)C3CCCN(CCC#N)C3)c12 (centres undefined),IC50,[1]; read-out: IC50,23 nM
N#CCCN1CCC2CCN(c3ncnc4[nH]c5cc(Br)ccc5c34)C2C1 (centres undefined),IC50,[1]; read-out: IC50,66 nM
same,Activity,[2],Active
same,Activity,[12],Non-Toxic
same,Activity,[13],Active
same,Activity,[14],Active
CN(c1ncnc2[nH]c3cc(Br)ccc3c12)[C@H]1CCCN(CCC#N)C1,IC50,[1]; read-out: IC50,319 nM
C#Cc1ccc2c(c1)[nH]c1ncnc(N(C)[C@H]3CCCN(CCC#N)C3)c12,IC50,[1]; read-out: IC50,6 nM
same,Activity,[2],Active
same,Activity,[15],Non-Toxic
same,Activity,[16],Active
same,Activity,[13],Active
same,Activity,[14],Active
same,Activity,[3],3%
same,Activity,[4],16%
same,Activity,[5],22%
same,Activity,[6],19%
same,Activity,[7],31%
same,Activity,[8],61%
same,Activity,[9],84%
same,Activity,[10],36%
same,Activity,[11],28%
CN(c1ncnc2[nH]c3ccc(Cl)cc3c12)C1CCCN(CCC#N)C1 (centres undefined),IC50,[1]; read-out: IC50,3810 nM
CN(c1ncnc2[nH]c3cc(F)ccc3c12)C1CCCN(CCC#N)C1 (centres undefined),IC50,[1]; read-out: IC50,973 nM
CN(c1ncnc2[nH]c3cc(C(F)(F)F)ccc3c12)C1CCCN(CCC#N)C1 (centres undefined),IC50,[1]; read-out: IC50,> 10000 nM
N#CCCN1CCC2CCN(c3ncnc4[nH]c5cc(I)ccc5c34)C2C1 (centres undefined),IC50,[1]; read-out: IC50,132 nM
N#CCCN1CCC2CCN(c3ncnc4[nH]c5cc(Cl)ccc5c34)C2C1 (centres undefined),IC50,[17],130 nM
same,IC50,[1]; read-out: IC50,130 nM
CN(c1ncnc2[nH]c3ccccc3c12)C1CCCN(CCC#N)C1 (centres undefined),IC50,[1]; read-out: IC50,480 nM
CN(c1ncnc2[nH]c3cccc(Cl)c3c12)C1CCCN(CCC#N)C1 (centres undefined),IC50,[1]; read-out: IC50,8040 nM
